Test results: ChEMBL document CHEMBL5029150, “Controlling Intramolecular Interactions in the Design of Selective, High-Affinity Ligands for the CREBBP Bromodomain” (J Med Chem, 2021)
The source made the active and inactive calls. No cut-off for these calls is given here.

Tests used:
Details in all cases: dose microM <=1
[1] = target: T1, Transcription intermediary factor 1-alpha (Homo sapiens) (UniProt O15164); assay: Binding affinity to human TRIM24 assessed as dissociation constant up to 1 uM by BROMOscan assay
T1 sequence (whole entry): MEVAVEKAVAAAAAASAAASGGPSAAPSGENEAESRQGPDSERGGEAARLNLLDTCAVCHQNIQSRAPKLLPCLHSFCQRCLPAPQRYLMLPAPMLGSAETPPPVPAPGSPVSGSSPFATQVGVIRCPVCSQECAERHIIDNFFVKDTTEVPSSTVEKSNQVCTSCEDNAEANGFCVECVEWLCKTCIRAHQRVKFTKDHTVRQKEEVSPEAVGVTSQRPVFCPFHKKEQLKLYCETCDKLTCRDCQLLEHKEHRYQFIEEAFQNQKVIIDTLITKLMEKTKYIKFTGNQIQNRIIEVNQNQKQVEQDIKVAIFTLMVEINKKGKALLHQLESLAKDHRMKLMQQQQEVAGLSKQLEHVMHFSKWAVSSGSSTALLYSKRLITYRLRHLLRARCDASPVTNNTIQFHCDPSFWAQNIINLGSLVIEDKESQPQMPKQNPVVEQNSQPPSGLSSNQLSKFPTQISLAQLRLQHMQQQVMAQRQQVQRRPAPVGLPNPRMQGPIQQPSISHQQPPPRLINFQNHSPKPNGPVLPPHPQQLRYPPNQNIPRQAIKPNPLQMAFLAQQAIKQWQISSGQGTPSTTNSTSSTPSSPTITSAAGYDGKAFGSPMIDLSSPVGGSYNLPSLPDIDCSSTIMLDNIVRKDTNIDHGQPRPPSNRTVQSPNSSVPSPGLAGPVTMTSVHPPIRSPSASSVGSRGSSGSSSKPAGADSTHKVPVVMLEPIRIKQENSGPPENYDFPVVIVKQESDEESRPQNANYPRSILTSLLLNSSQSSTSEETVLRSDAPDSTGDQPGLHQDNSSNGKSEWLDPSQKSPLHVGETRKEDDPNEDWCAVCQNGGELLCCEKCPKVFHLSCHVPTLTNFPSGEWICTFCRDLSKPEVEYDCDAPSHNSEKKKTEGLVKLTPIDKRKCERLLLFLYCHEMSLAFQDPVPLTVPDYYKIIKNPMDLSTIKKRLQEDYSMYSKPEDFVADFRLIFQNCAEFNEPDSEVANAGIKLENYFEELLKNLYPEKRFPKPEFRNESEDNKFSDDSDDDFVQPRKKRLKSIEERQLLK
Outline: (§1)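 BROMOscan competition binding panel of 12 phylogenetically diverse bromodomains, including the CREBBP and EP300 bromodomains.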

[2] = target: Transcription initiation factor TFIID subunit 1 (Homo sapiens) (UniProt P21675); assay: Binding affinity to human TAF1 bromo domain 2 assessed as dissociation constant up to 1 uM by BROMOscan assay; outline: as §1
[3] = target: Bromodomain-containing protein 2 (Homo sapiens) (UniProt P25440); assay: Binding affinity to human BRD2 bromodomain 1 assessed as dissociation constant up to 1 uM by BROMOscan assay; outline: as §1
Bromodomain-containing protein 2 (Homo sapiens), sequence (P25440 whole entry, looked up): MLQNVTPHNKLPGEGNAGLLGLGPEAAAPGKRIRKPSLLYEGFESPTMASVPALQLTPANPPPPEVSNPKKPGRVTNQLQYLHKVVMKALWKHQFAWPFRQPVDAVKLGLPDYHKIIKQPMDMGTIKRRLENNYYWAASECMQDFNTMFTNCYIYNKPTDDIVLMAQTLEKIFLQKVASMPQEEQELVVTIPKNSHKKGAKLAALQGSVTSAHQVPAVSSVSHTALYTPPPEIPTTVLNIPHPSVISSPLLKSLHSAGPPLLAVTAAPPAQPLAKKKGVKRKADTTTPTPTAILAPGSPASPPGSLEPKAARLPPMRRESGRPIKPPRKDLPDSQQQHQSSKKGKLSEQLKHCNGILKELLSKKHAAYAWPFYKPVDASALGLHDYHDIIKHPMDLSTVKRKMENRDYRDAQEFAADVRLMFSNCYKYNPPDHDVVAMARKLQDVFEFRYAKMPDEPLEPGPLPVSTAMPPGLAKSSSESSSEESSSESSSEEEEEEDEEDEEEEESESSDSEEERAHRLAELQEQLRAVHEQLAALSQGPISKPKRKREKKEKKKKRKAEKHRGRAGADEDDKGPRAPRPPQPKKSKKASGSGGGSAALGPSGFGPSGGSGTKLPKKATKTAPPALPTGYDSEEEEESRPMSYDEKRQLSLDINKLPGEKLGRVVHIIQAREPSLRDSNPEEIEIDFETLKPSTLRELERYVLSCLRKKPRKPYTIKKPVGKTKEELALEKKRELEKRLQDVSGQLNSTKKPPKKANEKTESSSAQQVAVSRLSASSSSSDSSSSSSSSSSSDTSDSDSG

[4] = target: SWI/SNF-related matrix-associated actin-dependent regulator of chromatin subfamily A member 4 (Homo sapiens) (UniProt P51532); assay: Binding affinity to human SMARCA4 assessed as dissociation constant up to 1 uM by BROMOscan assay; outline: as §1
SWI/SNF-related matrix-associated actin-dependent regulator of chromatin subfamily A member 4 (Homo sapiens), sequence (P51532 whole entry): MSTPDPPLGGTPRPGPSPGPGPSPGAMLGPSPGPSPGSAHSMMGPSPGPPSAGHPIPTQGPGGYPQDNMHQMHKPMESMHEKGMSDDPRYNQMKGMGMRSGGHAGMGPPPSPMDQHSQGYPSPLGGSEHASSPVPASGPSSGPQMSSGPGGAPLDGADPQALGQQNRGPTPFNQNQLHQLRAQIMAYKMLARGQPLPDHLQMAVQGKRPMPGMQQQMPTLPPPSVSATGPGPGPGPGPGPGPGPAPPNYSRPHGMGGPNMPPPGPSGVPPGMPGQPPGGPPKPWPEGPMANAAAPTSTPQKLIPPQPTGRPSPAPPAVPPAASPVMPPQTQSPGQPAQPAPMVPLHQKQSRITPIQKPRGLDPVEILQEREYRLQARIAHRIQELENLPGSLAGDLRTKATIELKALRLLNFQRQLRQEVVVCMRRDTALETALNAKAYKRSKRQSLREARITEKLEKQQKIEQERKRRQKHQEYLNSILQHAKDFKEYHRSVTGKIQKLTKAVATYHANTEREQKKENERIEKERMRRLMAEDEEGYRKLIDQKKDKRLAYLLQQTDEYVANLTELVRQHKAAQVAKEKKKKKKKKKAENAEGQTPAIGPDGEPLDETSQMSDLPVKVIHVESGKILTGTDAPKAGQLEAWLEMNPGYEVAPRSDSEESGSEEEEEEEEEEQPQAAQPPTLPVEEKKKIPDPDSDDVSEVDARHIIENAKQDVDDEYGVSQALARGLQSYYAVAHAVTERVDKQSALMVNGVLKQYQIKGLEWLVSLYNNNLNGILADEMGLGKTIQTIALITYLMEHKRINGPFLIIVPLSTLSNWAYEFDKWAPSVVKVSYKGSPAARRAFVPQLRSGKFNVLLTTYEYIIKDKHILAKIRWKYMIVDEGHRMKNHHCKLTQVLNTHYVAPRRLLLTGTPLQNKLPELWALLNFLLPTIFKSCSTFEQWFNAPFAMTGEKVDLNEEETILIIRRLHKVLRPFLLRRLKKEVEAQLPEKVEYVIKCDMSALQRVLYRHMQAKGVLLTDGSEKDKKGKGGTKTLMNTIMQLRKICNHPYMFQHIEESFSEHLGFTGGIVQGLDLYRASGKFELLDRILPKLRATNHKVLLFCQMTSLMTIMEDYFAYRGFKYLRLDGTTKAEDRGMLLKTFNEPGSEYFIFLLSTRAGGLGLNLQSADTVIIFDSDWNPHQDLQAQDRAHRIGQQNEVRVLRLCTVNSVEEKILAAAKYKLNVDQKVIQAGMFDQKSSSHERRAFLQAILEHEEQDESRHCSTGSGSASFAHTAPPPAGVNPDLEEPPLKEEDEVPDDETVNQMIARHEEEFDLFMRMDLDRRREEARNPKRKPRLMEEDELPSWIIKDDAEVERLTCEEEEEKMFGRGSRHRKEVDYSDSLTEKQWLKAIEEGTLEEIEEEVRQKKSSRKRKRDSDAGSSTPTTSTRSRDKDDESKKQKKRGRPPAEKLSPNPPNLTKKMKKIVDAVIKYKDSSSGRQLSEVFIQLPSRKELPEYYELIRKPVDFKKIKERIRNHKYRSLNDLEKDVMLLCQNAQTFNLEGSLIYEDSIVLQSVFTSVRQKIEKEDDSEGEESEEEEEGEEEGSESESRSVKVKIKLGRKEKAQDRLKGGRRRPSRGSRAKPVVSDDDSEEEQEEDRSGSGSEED

[5] = target: T2, Bromodomain-containing protein 9 (Homo sapiens) (UniProt Q9H8M2); assay: Binding affinity to human BRD9 assessed as dissociation constant up to 1 uM by BROMOscan assay; outline: as §1
T2 sequence (whole entry): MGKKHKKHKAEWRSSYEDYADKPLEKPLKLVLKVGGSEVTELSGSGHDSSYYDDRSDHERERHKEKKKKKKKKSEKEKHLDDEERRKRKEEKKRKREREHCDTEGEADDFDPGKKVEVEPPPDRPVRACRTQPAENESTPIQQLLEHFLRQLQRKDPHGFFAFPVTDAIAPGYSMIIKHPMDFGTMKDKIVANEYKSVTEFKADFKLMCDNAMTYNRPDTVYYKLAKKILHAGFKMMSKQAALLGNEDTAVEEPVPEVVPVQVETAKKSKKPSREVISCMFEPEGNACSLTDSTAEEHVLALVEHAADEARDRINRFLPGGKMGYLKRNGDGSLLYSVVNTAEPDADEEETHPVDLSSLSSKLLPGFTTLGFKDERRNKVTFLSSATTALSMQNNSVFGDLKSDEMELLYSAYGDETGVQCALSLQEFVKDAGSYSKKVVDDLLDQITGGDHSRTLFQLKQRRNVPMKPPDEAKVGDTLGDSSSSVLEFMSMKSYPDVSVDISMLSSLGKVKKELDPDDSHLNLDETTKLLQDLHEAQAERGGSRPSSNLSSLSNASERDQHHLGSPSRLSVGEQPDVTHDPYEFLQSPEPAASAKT

[6] = target: Histone acetyltransferase KAT2B (Homo sapiens) (UniProt Q92831); assay: Binding affinity to human PCAF assessed as dissociation constant up to 1 uM by BROMOscan assay; outline: as §1
Histone acetyltransferase KAT2B (Homo sapiens), sequence (Q92831 whole entry, looked up): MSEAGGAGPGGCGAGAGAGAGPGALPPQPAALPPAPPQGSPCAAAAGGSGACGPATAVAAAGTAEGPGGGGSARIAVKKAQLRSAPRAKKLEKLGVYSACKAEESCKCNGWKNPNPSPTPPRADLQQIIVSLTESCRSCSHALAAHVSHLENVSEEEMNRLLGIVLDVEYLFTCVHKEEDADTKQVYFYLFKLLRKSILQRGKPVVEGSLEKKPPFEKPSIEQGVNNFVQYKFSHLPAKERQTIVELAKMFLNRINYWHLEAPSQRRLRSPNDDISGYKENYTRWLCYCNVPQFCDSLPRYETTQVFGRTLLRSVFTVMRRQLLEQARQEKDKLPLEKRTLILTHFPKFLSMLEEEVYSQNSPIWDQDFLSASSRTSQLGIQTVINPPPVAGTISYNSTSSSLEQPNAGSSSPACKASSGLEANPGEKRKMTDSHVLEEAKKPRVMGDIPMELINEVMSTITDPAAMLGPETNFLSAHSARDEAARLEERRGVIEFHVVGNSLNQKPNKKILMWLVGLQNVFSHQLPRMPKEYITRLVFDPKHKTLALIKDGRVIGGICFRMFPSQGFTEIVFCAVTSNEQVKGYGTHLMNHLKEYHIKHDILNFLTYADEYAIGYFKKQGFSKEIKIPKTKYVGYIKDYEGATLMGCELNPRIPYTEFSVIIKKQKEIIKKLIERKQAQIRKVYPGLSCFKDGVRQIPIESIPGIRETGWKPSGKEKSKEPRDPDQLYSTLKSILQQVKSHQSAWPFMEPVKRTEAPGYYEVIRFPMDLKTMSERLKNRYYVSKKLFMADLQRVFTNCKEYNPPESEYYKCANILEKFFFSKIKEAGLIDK

Row | Activity [1] | Activity [2] | Activity [3] | Activity [4] | Activity [5] | Activity [6] | SMILES
1 | inactive | inactive | inactive | inactive | inactive | inactive | COc1ccc2c(c1)N(CCC/C=C/c1cccc3c1N[C@H](C)CC(=O)N3)CCC2
2 | inactive | inactive | inactive | inactive | inactive | inactive | COc1ccc2c(c1)N(CCC/C=C/c1cccc3c1N[C@@H](C)CC(=O)N3)CCC2
